# Key:
# Conditions in all cases: stereoisomer not certain
# OR10R2 (Homo sapiens) = target: T1, OR10R2 (Homo sapiens) (UniProt Q8NGX6)
# T1 sequence (whole entry): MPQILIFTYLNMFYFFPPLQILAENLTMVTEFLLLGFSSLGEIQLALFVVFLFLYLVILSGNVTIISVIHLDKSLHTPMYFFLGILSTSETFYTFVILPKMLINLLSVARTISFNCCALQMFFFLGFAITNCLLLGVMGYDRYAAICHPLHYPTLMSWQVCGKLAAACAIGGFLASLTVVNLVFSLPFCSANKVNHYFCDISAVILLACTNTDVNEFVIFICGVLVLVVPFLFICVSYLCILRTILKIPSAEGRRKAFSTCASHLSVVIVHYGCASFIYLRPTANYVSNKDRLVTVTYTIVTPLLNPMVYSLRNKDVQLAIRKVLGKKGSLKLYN
# How it was run: (§1)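 Each entry records the cell line, G-protein, co-transfected protein and tags used. Methods varied with the source, often transient luciferase assays in mammalian cell lines. A receptor–molecule pair is called responsive (active) if the original authors judged its signal statistically different from baseline and non-responsive (inactive) otherwise.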
# OR10S1 (Homo sapiens) = target: T2, OR10S1 (Homo sapiens) (UniProt Q8NGN2)
# T2 sequence (whole entry): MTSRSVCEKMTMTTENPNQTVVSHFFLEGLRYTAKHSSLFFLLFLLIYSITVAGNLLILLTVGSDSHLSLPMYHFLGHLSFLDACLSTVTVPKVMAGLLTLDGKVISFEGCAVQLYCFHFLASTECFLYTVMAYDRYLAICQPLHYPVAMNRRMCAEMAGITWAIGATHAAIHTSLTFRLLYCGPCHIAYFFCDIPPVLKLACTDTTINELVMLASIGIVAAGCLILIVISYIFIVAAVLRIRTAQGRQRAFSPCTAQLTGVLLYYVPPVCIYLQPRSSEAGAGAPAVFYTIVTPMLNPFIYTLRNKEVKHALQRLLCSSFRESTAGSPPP
# How it was run: as §1
# OR10T2 (Homo sapiens) = target: T3, OR10T2 (Homo sapiens) (UniProt Q8NGX3)
# T3 sequence (whole entry): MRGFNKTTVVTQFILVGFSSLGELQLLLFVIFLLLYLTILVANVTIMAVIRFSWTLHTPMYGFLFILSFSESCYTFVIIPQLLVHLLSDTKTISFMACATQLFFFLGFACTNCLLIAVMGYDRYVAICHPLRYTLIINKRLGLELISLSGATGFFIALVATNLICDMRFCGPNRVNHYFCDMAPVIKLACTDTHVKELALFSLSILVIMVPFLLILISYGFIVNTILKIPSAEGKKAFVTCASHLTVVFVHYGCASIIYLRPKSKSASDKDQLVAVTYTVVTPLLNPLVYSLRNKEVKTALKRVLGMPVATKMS
# How it was run: as §1
# OR10V1 (Homo sapiens) = target: T4, OR10V1 (Homo sapiens) (UniProt Q8NGI7)
# T4 sequence (whole entry): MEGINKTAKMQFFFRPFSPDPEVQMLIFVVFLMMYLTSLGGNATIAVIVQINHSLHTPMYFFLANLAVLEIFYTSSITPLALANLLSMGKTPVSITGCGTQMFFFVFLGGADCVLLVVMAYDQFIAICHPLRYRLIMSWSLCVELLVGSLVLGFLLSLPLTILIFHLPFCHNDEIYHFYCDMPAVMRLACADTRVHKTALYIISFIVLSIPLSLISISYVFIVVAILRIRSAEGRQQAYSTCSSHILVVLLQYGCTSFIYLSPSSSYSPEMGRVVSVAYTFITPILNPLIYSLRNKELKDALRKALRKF
# How it was run: as §1
# OR10W1 (Homo sapiens) = target: T5, OR10W1 (Homo sapiens) (UniProt Q8NGF6)
# T5 sequence (whole entry): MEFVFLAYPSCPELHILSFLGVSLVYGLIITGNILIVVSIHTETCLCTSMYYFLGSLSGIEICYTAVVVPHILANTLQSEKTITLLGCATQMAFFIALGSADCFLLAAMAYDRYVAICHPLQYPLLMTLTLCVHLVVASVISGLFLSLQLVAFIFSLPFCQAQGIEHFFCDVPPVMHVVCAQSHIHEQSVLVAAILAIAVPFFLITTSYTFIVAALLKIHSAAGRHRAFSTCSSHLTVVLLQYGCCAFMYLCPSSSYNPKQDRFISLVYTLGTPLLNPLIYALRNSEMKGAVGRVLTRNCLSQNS
# How it was run: as §1
# OR10X1 (Homo sapiens) = target: T6, OR10X1 (Homo sapiens) (UniProt Q8NGY0)
# T6 sequence (whole entry): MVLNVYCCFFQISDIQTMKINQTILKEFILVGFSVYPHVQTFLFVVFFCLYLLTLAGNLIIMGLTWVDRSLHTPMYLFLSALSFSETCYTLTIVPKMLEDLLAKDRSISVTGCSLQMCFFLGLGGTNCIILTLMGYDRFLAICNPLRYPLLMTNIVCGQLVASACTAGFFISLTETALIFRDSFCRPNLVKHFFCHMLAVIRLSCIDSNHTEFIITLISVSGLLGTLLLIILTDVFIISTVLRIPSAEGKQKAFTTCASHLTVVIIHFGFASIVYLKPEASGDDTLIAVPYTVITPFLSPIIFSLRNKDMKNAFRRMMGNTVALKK
# How it was run: as §1
# OR10Z1 (Homo sapiens) = target: T7, OR10Z1 (Homo sapiens) (UniProt Q8NGY1)
# T7 sequence (whole entry): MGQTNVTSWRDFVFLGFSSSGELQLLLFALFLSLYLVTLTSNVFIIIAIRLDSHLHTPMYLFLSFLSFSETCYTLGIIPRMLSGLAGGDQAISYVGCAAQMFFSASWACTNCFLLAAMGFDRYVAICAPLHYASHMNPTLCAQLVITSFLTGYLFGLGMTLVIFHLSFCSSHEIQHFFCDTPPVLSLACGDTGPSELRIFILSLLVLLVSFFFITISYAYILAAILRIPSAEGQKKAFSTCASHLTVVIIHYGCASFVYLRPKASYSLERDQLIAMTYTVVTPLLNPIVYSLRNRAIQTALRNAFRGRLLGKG
# How it was run: as §1
# OR11A1 (Homo sapiens) = target: T8, OR11A1 (Homo sapiens) (UniProt Q9GZK7)
# T8 sequence (whole entry): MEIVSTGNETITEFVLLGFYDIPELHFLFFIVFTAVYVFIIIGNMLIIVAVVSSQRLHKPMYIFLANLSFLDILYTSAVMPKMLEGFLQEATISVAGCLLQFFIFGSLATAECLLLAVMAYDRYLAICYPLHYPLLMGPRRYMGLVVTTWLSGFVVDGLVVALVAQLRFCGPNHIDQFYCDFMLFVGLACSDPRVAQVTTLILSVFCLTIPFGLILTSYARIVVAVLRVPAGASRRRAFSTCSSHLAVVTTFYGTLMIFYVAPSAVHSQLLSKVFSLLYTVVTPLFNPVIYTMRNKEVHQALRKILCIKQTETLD
# How it was run: as §1
# OR11G2 (Homo sapiens) = target: T9, OR11G2 (Homo sapiens) (UniProt Q8NGC1)
# T9 sequence (whole entry): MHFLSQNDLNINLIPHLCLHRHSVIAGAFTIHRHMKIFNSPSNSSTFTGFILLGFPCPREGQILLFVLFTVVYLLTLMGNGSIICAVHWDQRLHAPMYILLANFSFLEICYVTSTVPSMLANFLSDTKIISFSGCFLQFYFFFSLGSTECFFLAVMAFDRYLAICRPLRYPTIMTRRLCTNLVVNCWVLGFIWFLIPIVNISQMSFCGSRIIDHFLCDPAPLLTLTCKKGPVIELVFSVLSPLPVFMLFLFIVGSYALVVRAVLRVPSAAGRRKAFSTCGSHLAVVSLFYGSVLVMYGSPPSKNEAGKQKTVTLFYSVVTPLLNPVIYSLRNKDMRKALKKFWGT
# How it was run: as §1
# OR11H1 (Homo sapiens) = target: T10, OR11H1 (Homo sapiens) (UniProt Q8NG94)
# T10 sequence (whole entry): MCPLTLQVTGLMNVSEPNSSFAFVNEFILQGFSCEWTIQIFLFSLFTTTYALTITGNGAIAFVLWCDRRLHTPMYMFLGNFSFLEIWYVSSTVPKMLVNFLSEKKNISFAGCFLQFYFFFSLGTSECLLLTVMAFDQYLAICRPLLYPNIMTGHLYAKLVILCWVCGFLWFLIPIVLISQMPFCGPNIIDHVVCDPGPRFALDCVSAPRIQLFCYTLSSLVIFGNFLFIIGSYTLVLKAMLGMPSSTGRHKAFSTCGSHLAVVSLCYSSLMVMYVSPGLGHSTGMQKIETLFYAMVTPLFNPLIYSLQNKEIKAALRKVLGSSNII
# How it was run: as §1
SMILES,odorant receptor agonist call (OR10R2 (Homo sapiens)),odorant receptor agonist call (OR10S1 (Homo sapiens)),odorant receptor agonist call (OR10T2 (Homo sapiens)),odorant receptor agonist call (OR10V1 (Homo sapiens)),odorant receptor agonist call (OR10W1 (Homo sapiens)),odorant receptor agonist call (OR10X1 (Homo sapiens)),odorant receptor agonist call (OR10Z1 (Homo sapiens)),odorant receptor agonist call (OR11A1 (Homo sapiens)),odorant receptor agonist call (OR11G2 (Homo sapiens)),odorant receptor agonist call (OR11H1 (Homo sapiens))
CCCC(S)CCOC(C)=O (stereo not given),inactive,inactive,inactive,inactive,inactive,inactive,inactive,inactive,inactive,inactive
CCCCCCC=CCCC=O,inactive,inactive,inactive,inactive,inactive,inactive,inactive,inactive,inactive,inactive
C=C(C)C1CC=C(C)CC1 (stereo not given),,inactive,,,,,,,,
CC(C)=CCCC(C)=CCCC(C)=CCO,,inactive,,,,,,,,
CCCCCCCCCCCCO,,active,,,,,,,,
CCC1OC(C)=C(O)C1=O (stereo not given),inactive,inactive,inactive,inactive,inactive,inactive,inactive,inactive,inactive,inactive
Cc1cnc(C)c(C)n1,inactive,inactive,inactive,inactive,inactive,inactive,inactive,inactive,inactive,inactive
CCCCCC(=O)C(C)C(C)=O (stereo not given),inactive,inactive,inactive,inactive,inactive,inactive,inactive,inactive,inactive,inactive
CCC1OC(=O)C(O)=C1C (stereo not given),inactive,inactive,inactive,inactive,inactive,inactive,inactive,inactive,inactive,inactive
CCCCCCCCCCCC(=O)O,,inactive,,,,,,,,
CC1=C(O)C(=O)C(C)O1 (stereo not given),inactive,inactive,inactive,inactive,inactive,inactive,inactive,inactive,inactive,inactive
CC1CCCCCCCCCCCCC(=O)C1 (stereo not given),inactive,inactive,inactive,inactive,inactive,inactive,inactive,inactive,inactive,inactive
CC(CO)CS (stereo not given),inactive,inactive,inactive,inactive,inactive,inactive,inactive,inactive,inactive,inactive
CC(=O)c1c(C)c([N+](=O)[O-])c(C(C)(C)C)c([N+](=O)[O-])c1C,inactive,inactive,inactive,inactive,inactive,inactive,inactive,inactive,inactive,inactive
CCCCC(=O)C(C)=O,,inactive,,,,,,,,
CCC(C)CO (stereo not given),,inactive,,,,,,,,
CCC(S)C(C)CO (stereo not given),inactive,inactive,inactive,inactive,inactive,inactive,inactive,inactive,inactive,inactive
CC(C)=CCCC(C)=CCO,,active,,,,,,,,
CCCCC(S)C(C)CO (stereo not given),inactive,inactive,inactive,inactive,inactive,inactive,inactive,inactive,inactive,inactive
CC1=CCC2CC1C2(C)C (stereo not given),,inactive,,,,,,,,
CCCCCC(S)C(C)CO (stereo not given),inactive,inactive,inactive,inactive,inactive,inactive,inactive,inactive,inactive,inactive
CC1=C(O)C(=O)OC1C (stereo not given),inactive,inactive,inactive,inactive,inactive,inactive,inactive,inactive,inactive,inactive
COc1ccc2[nH]cc(CCNC(C)=O)c2c1,,inactive,,,,,,,,
CCCCCCCCCCCC(=O)OCC,,inactive,,,,,,,,
CC1=NC(C)C(C)S1 (stereo not given),inactive,inactive,inactive,inactive,inactive,inactive,inactive,inactive,inactive,inactive

# Source: the M2OR odorant receptor database
